Drawing on ChEMBL document CHEMBL1143851, “Antimicrobial susceptibilities of Peptostreptococcus anaerobius and the newly described Peptostreptococcus stomatis isolated from various human sources” (2007), this text covers MIC50 and MIC90 for 7 compounds.

Experiment [1] deals with Peptostreptococcus anaerobius. The experiment can be described thus: Antibacterial activity against Peptostreptococcus anaerobius. It is filed as functional. In short, it runs like this:
(§1)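 Clinical isolates (1985–2005) revived from −70°C stocks and subcultured on brucella blood agar. Etest MICs: 48-h anaerobic growth on prereduced brucella and fastidious anaerobe agars (5% defibrinated sheep blood, hemin, vitamin K1) suspended in 0.9% NaCl to 1–2 McFarland, spread on fresh plates of both media; incubated anaerobically at 37°C for 48 h (72 h for slow growers).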

The test system of experiment [2] is Peptostreptococcus stomatis. As to the kind of experiment: Antibacterial activity against Peptostreptococcus stomatis. The experiment is classed as functional. The essentials: as §1

Usually MIC50 stands for an inhibitory concentration at the 50% level, which refers to growth in some studies and to a panel of isolates in others. Read a high MIC50 as weaker potency. One may read the MIC90 as an inhibitory concentration at the 90% level, which refers to growth in some studies and to a panel of isolates in others. The low end stands for greater potency, the high end for weaker potency.

≈ marks a conversion by molar mass, not a printed value.

In the case of `CC1(C)S[C@@H]2[C@H](NC(=O)[C@H](N)c3ccc(O)cc3)C(=O)N2[C@H]1C(=O)O` [AMOXICILLIN], the MIC50 in experiment [1] was 0.125 µg/mL (≈ 0.342 µM); in experiment [2], below 0.016 µg/mL. Moreover, the MIC90 in experiment [1] turned out to be 0.38 µg/mL (≈ 1.04 µM); in experiment [2], 0.094 µg/mL (≈ 0.257 µM).
In experiment [1], `CC[C@H]1OC(=O)[C@H](C)[C@@H](O[C@H]2C[C@@](C)(OC)[C@@H](O)[C@H](C)O2)[C@H](C)[C@@H](O[C@@H]2O[C@H](C)C[C@H](N(C)C)[C@H]2O)[C@](C)(O)C[C@@H](C)CN(C)[C@H](C)[C@@H](O)[C@]1(C)O` [AZITHROMYCIN] showed an MIC50 of 0.5 µg/mL (≈ 0.668 µM) and an MIC90 of 1 µg/mL (≈ 1.34 µM). In experiment [2], this compound returned an MIC50 of 0.19 µg/mL (≈ 0.254 µM) and an MIC90 of 0.75 µg/mL (≈ 1 µM).
In experiment [1], `CO[C@@]1(NC(=O)Cc2cccs2)C(=O)N2C(C(=O)O)=C(COC(N)=O)CS[C@@H]21` [CEFOXITIN] returned an MIC50 of 0.38 µg/mL (≈ 0.889 µM) and an MIC90 of 0.75 µg/mL (≈ 1.75 µM). Besides, in experiment [2], the MIC50 is 0.064 µg/mL (≈ 0.15 µM) and the MIC90 stood at 0.38 µg/mL (≈ 0.889 µM).
In experiment [1], `CCC[C@@H]1C[C@@H](C(=O)N[C@@H]([C@H]2O[C@H](SC)[C@H](O)[C@@H](O)[C@H]2O)[C@H](C)Cl)N(C)C1` [CLINDAMYCIN] came in with an MIC50 of 0.19 µg/mL (≈ 0.447 µM) and an MIC90 of 0.75 µg/mL (≈ 1.76 µM). Also, in experiment [2], the MIC50 is below 0.016 µg/mL and the MIC90 worked out at 0.016 µg/mL (≈ 0.0376 µM).
In the same order, the values of `C[C@@H](O)[C@H]1C(=O)N2C(C(=O)O)=C(S[C@@H]3CN[C@H](C(=O)Nc4cccc(C(=O)O)c4)C3)[C@H](C)[C@H]12` [ERTAPENEM] are 0.25 µg/mL (≈ 0.526 µM), 0.38 µg/mL (≈ 0.799 µM), 0.047 µg/mL (≈ 0.0988 µM) and 0.19 µg/mL (≈ 0.4 µM).
The corresponding values for `Cc1ncc([N+](=O)[O-])n1CCO` [METRONIDAZOLE] are 0.094 µg/mL (≈ 0.549 µM), 0.19 µg/mL (≈ 1.11 µM), below 0.016 µg/mL and 0.047 µg/mL (≈ 0.275 µM).
In experiment [1], `COc1c(N2C[C@@H]3CCCN[C@@H]3C2)c(F)cc2c(=O)c(C(=O)O)cn(C3CC3)c12` [MOXIFLOXACIN] had an MIC50 of 0.125 µg/mL (≈ 0.311 µM) and an MIC90 of 0.125 µg/mL (≈ 0.311 µM). In experiment [2], the MIC50 stood at 0.094 µg/mL (≈ 0.234 µM) and the MIC90 turned out to be 0.125 µg/mL (≈ 0.311 µM).
